Laboratory results from ChEMBL document CHEMBL1122744, “2-Chloroethyl (methylsulfonyl)methanesulfonate and related (methylsulfonyl)methanesulfonates. Antineoplastic activity in vivo” (J Med Chem, 1984).
“And” between values parts separate entries of the source, which are not always exact repeats. Equal values may be shown once.

Columns and labels:
[1] = Ratio of number of 30-day survivors to the total treated mice at dose 25 mg/kg in exp2; 3/6; format: functional
Mus musculus [2] = test: Median survival time of the untreated control groups, in which there are no 30-day survivors at dose 12 mg/kg in exp2; format: functional
[3] = Ratio of median survival times for non-survivors at dose 50 mg/kg in exp1; t= toxic; format: ADME, organism-based; set-up: dose 50 mg/kg; details: in vivo
Mus musculus [4] = test: Median survival time of the untreated control groups, in which there are no 30-day survivors at dose 100 mg/kg in exp1; format: functional
Mus musculus [5] = test: Median survival time of the treated control groups, in which there are no 30-day survivors at dose 12 mg/kg in exp2; format: functional; details: 12 mg/kg
[6] = Ratio of median survival times for non-survivors at dose 100 mg/kg in exp1; t=toxic; format: ADME, organism-based; set-up: dose 100 mg/kg; details: in vivo
Summary of the method: (§1)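 Mice were inoculated ip with 10^6 P388 leukemia cells on day 0. Groups of six (occasionally five) were dosed ip qd on days 1–5 with fresh suspensions; 30 mice served as untreated controls. Deaths were recorded daily up to day 60. T/C% compares the median survival of treated non-survivors (<60 days) with the control median. Medians used grouped data when there were no 30-day survivors, otherwise ungrouped data. t = toxic.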

[7] = Ratio of number of 60-day survivors to the total treated mice at dose 25 mg/kg in exp2; 2/6; format: functional
[8] = Ratio of number of 60-day survivors to the total treated mice at dose 25 mg/kg in exp1; 0/6; format: functional
Mus musculus [9] = test: Mortality by day 5 expressed as number of mice died to the total treated at dose 50 mg/kg in exp1; 6/6; format: ADME, organism-based; set-up: dose 50 mg/kg; details: in vivo
Mus musculus [10] = test: Change in weight by day 5, obtained by subtracting treated groups of animals minus control groups of animals at dose 25 mg/kg in exp1.; format: functional
Summary of the method: (§2)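 Mice were inoculated ip with 10^6 P388 leukemia cells on day 0, when treated and control mice weighed 19–22 g. Treatment was given ip once daily on days 1–5, within about 5 min of preparing the solution or suspension. Groups of six (occasionally five) were treated, with 30 untreated inoculated mice as controls. The day-5 weight change is the mean treated change minus the mean control change.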

Mus musculus [11] = test: Median survival time of the treated control groups, in which there are no 30-day survivors at dose 25 mg/kg in exp2; format: functional
[12] = Ratio of number of 60-day survivors to the total treated mice at dose 25 mg/kg in exp2; 1/6; format: functional
Mus musculus [13] = test: Median survival time of the treated control groups, in which there are no 30-day survivors at dose 25 mg/kg in exp1*-based on the four of six that survived bryond 5th day; format: functional
Mus musculus [14] = test: Mortality by day 5 expressed as number of mice died to the total treated at dose 6 mg/kg in exp2; 0/6; format: ADME, organism-based; set-up: dose 6 mg/kg; details: in vivo
Mus musculus [15] = test: Change in weight by day 5, obtained by subtracting treated groups of animals minus control groups of animals at dose 50 mg/kg in exp2; format: functional; summary of the method: as §2
Mus musculus [16] = test: Mortality by day 5 expressed as number of mice died to the total treated at dose 100 mg/kg in exp1; 6/6; format: ADME, organism-based; set-up: dose 100 mg/kg; details: in vivo
Mus musculus [17] = test: Median survival time of the untreated control groups, in which there are no 30-day survivors at dose 50 mg/kg in exp1; format: functional
Mus musculus [18] = test: Mortality by day 5 expressed as number of mice died to the total treated at dose 25 mg/kg in exp1; 2/6; format: ADME, organism-based; set-up: dose 25 mg/kg; details: in vivo
Mus musculus [19] = test: Change in weight by day 5, obtained by subtracting treated groups of animals minus control groups of animals at dose 25 mg/kg in exp2; format: functional; summary of the method: as §2
[20] = Ratio of number of 30-day survivors to the total treated mice at dose 25 mg/kg in exp1; 2/6; format: functional
[21] = Ratio of median survival times for non-survivors at dose 25 mg/kg in exp1*-based on the four of six that survived bryond 5th day; format: functional
[22] = Ratio of median survival times for non-survivors at dose 12 mg/kg in exp2; format: functional; details: 12 mg/kg; summary of the method: as §1
Mus musculus [23] = test: Change in weight by day 5, obtained by subtracting treated groups of animals minus control groups of animals at dose 12 mg/kg in exp2; format: functional; summary of the method: as §2
Mus musculus [24] = test: Median survival time of the untreated control groups, in which there are no 30-day survivors at dose 25 mg/kg in exp1; format: functional
Mus musculus [25] = test: Mortality by day 5 expressed as number of mice died to the total treated at dose 200 mg/kg in exp1; 5/6; format: ADME, organism-based; set-up: dose 200 mg/kg; details: in vivo
Mus musculus [26] = test: Median survival time of the untreated control groups, in which there are no 30-day survivors at dose 25 mg/kg in exp2; format: functional
[27] = Ratio of median survival times for non-survivors at dose 25 mg/kg in exp2; format: functional; summary of the method: as §1
Mus musculus [28] = test: Mortality by day 5 expressed as number of mice died to the total treated at dose 25 mg/kg in exp2; 0/6; format: ADME, organism-based; set-up: dose 25 mg/kg; details: in vivo
Mus musculus [29] = test: Change in weight by day 5, obtained by subtracting treated groups of animals minus control groups of animals at dose 6 mg/kg in exp2; format: functional
Summary of the method: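 Mice were inoculated ip with 10^6 P388 leukemia cells on day 0 and weighed 19–22 g that day. Compound was given ip once daily on days 1–5, within about 5 min of preparing the solution or suspension, to groups of six (occasionally five). Thirty inoculated untreated mice served as controls. The value is the average weight change of treated mice minus that of controls on day 5.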

Mus musculus [30] = test: Median survival time of the untreated control groups, in which there are no 30-day survivors at dose 200 mg/kg in exp1; format: functional
[31] = Ratio of median survival times for non-survivors at dose 200 mg/kg in exp1; t= toxic; format: ADME, organism-based; set-up: dose 200 mg/kg; details: in vivo; summary of the method: as §1
Mus musculus [32] = test: Change in weight by day 5, obtained by subtracting treated groups of animals minus control groups of animals at dose 50 mg/kg in exp1.; format: functional; summary of the method: as §2
Mus musculus [33] = test: Median survival time of the treated control groups, in which there are no 30-day survivors at dose 100 mg/kg in exp1; format: functional
[34] = Ratio of median survival times for non-survivors at dose 50 mg/kg in exp1; format: functional; set-up: unit: %; summary of the method: as §1
Mus musculus [35] = test: Median survival time of the treated control groups, in which there are no 30-day survivors at dose 50 mg/kg in exp1; format: functional
Mus musculus [36] = test: Change in weight by day 5, obtained by subtracting treated groups of animals minus control groups of animals at dose 100 mg/kg in exp1.; format: functional; summary of the method: as §2
Mus musculus [37] = test: Mortality by day 5 expressed as number of mice died to the total treated at dose 100 mg/kg in exp1; 0/6; format: ADME, organism-based; set-up: dose 100 mg/kg; details: in vivo
Mus musculus [38] = test: Mortality by day 5 expressed as number of mice died to the total treated at dose 50 mg/kg in exp1; 0/6; format: ADME, organism-based; set-up: dose 50 mg/kg; details: in vivo
[39] = Ratio of median survival times for non-survivors at dose 100 mg/kg in exp1; format: functional; set-up: unit: %; summary of the method: as §1

Structure (SMILES): CS(=O)(=O)CS(=O)(=O)OCCF
- Ratio [1]: 3
- Median survival time (Mus musculus [2]): 10.5
- Ratio [3]: Toxic
- Median survival time (Mus musculus [4]): 11.2
- Median survival time (Mus musculus [5]): 19.8 and 15
- Ratio [6]: Toxic
- Ratio [7]: 2
- Ratio [8]: 0
- Mortality (Mus musculus [9]): 6
- Change in weight (Mus musculus [10]): -4.3
- Median survival time (Mus musculus [11]): 30
- Ratio [12]: 1
- Median survival time (Mus musculus [13]): 31
- Mortality (Mus musculus [14]): 0
- Change in weight (Mus musculus [15]): -4.8
- Mortality (Mus musculus [16]): 6
- Median survival time (Mus musculus [17]): 11.2
- Mortality (Mus musculus [18]): 2
- Change in weight (Mus musculus [19]): -5.6
- Ratio [20]: 2
- Ratio [21]: 277
- Ratio [22]: 188 and 142
- Change in weight (Mus musculus [23]): -3.7
- Median survival time (Mus musculus [24]): 11.2
- Mortality (Mus musculus [25]): 5
- Median survival time (Mus musculus [26]): 10.5
- Ratio [27]: 286
- Mortality (Mus musculus [28]): 0
- Change in weight (Mus musculus [29]): -1.8

Structure (SMILES): O=S(=O)(CCl)OCCBr
- Median survival time (Mus musculus [30]): 11.1
- Ratio [31]: Toxic
- Change in weight (Mus musculus [32]): -0.5
- Median survival time (Mus musculus [4]): 11.1
- Median survival time (Mus musculus [33]): 12.7
- Ratio [34]: 110
- Median survival time (Mus musculus [35]): 12.3
- Change in weight (Mus musculus [36]): -1.5
- Median survival time (Mus musculus [17]): 11.1
- Mortality (Mus musculus [37]): 0
- Mortality (Mus musculus [38]): 0
- Ratio [39]: 114
- Mortality (Mus musculus [25]): 5
